# Data reported in ChEMBL document CHEMBL1123247, “Nucleoside conjugates. 7. Synthesis and antitumor activity of 1-beta-D-arabinofuranosylcytosine conjugates of ether lipids” (J Med Chem, 1986).
# How the values were obtained:
# P388 [1] = test: Antitumor activity against ip implanted P388 leukemia in mice expressed as active dose range (1,5,9qd treatment schedule) required to produce increase in life span by >25% was determined; Range is 100-167; type: functional, Mus musculus
# How it was run: (§1)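 P388 leukemia: 1 × 10^6 cells were given ip on day 0 to DBA/2J mice, groups of 6 (23-33 g). Treatment was ip from 24 h after inoculation, vehicle 0.9% NaCl with 0.5% Tween-80. Mice were observed daily until death or 45 days. Median survival T/C was calculated from survivors per NCI protocols, and ILS = (T/C − 1) × 100. Active range means doses giving ILS ≥25%; optimal dose means greatest ILS.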
# L1210 [2] = test: Antitumor activity was determined against the ic implanted L1210 lymphoid leukemia in mice by percent increase in life span at 133 mg/kg (1,5,9qd treatment schedule) dosage; type: functional, Mus musculus
# How it was run: (§2)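 DBA/2J mice, groups of 6 (26-32 g), got 1 × 10^5 L1210 cells ic on day 0. Dosing was ip starting 24 h later, as a sonicated solution or suspension in 0.9% NaCl with 0.5% Tween-80, over a wide dose range. Mice were followed daily until death. Median survival T/C was taken from survivors per NCI protocols, and ILS = (T/C − 1) × 100. Active range means doses giving ILS ≥25%; optimal dose means greatest ILS.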
# L1210 [3] = test: Antitumor activity was determined against the ic implanted L1210 lymphoid leukemia in mice by change in body weight at 300 mg/kg (1 qd treatment schedule) dosage
# L1210 [4] = test: Antitumor activity was determined against the ic implanted L1210 lymphoid leukemia in mice by median survival time at 133 mg/kg (1,5,9qd treatment schedule) dosage; 20.0/8.0
# L1210 [5] = test: Antitumor activity against the ic implanted L1210 lymphoid leukemia in mice (1,5,9qd treatment schedule) required to produce greatest increase in life span was determined; type: functional, Mus musculus; how it was run: as §2
# L1210 [6] = test: Antitumor activity was determined against the ic implanted L1210 lymphoid leukemia in mice by range in survival days at 300 mg/kg (1 qd treatment schedule) dosage; Range is 19-23; type: functional, Mus musculus
# P388 [7] = test: Antitumor activity was determined against the ip implanted P388 leukemia in mice by range in survival days at 60 mg/kg (1-5qd treatment schedule) dosage; Range is 35->45; type: functional, Mus musculus; conditions: route intraperitoneal
# [8] = system: Small cell lung cancer cell line; test: Compound was tested for the inhibition of small cell lung cancer; type: functional, cell-based; conditions: Homo sapiens
# How it was run: (§3)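 Human leukemia and solid tumor cells in culture were exposed to compound for 48 h. Viability was scored by trypan blue dye exclusion. IC50 (50% inhibition) was estimated from response curves of three separate experiments.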
# L1210 [9] = test: Antitumor activity was determined against the ic implanted L1210 lymphoid leukemia in mice by range in survival days at 300 mg/kg (treatment of 1-5qd schedule) dosage; Range is 15-18; type: functional, Mus musculus
# L1210 [10] = test: Antitumor activity was determined against the ip implanted L1210 leukemia in mice by range in survival days at 200 mg/kg (treatment of 1-5qd schedule) dosage; Range is 15-17; type: functional, Mus musculus; conditions: route intraperitoneal
# How it was run: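 DBA/2J mice, 23-28 g, in groups of 6, were inoculated ip with 1×10^6 L1210 cells on day 0. Dosing was ip starting 24 h later on the stated daily schedules. Conjugates were given as sonicated solutions and reference prodrugs as suspensions in 0.9% NaCl with 0.5% Tween-80. Mice were observed daily until death or 45 days. Median survival T/C was calculated from survivors per NCI protocols.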
# L1210 [11] = test: Antitumor activity against ic implanted L1210 lymphoid leukemia in mice expressed as active dose range (1-5qd treatment schedule) required to produce increase in life span by >25% was determined; Range is 50-300; type: functional, Mus musculus; how it was run: as §2
# L1210 [12] = test: Antitumor activity against ic implanted L1210 lymphoid leukemia in mice expressed as active dose range (1-9qd treatment schedule) required to produce increase in life span by >25% was determined; Range is 100-300; type: functional, Mus musculus; how it was run: as §2
# P388 [13] = test: Antitumor activity was determined against the ip implanted P388 leukemia in mice by range in survival days at 200 mg/kg (treatment of 1-5qd schedule) dosage; Range is 22-24; type: functional, Mus musculus; conditions: route intraperitoneal
# AMML = test: Compound was tested for the inhibition of AMML (acute myelomonocytic leukemia); type: functional, cell-based; conditions: Homo sapiens; how it was run: as §3
# P388 [14] = test: Antitumor activity against ip implanted P388 leukemia in mice expressed as active dose range (1,5,9qd treatment schedule) required to produce increase in life span by >25% was determined; Range is 67-133; type: functional, Mus musculus; how it was run: as §1
# L1210 [15] = test: Antitumor activity was determined against the ic implanted L1210 lymphoid leukemia in mice by percent increase in life span at 167 mg/kg (treatment of 1, 5, 9qd schedule) dosage; type: functional, Mus musculus; how it was run: as §2
# L1210 [16] = test: Antitumor activity was determined against the ic implanted L1210 lymphoid leukemia in mice by percent increase in life span at 100 mg/kg (treatment of 1-5qd schedule) dosage; type: functional, Mus musculus; how it was run: as §2
# L1210 [17] = test: Antitumor activity was determined against the ic implanted L1210 lymphoid leukemia in mice by median survival time at 167 mg/kg (treatment of 1, 5, 9qd schedule) dosage; 21.0/7.0
# L1210 [18] = test: Antitumor activity was determined against the ic implanted L1210 lymphoid leukemia in mice by change in […] at 100 mg/kg (treatment of 1-5qd schedule) dosage; type: functional, Mus musculus
# How it was run: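 DBA/2J mice, 6 per group (wt 26-32 g), inoculated ic with 1×10^5 L1210 cells on day 0. Dosing ip began 24 h after inoculation, with a sonicated solution or suspension in 0.9% NaCl containing 0.5% Tween-80, given over a range of doses. Animals were followed daily until death. Body weight change, median survival T/C, and %ILS = (T/C − 1) × 100 were computed from survivors per NCI protocols.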
# L1210 (mouse) = test: Antitumor activity was determined against the ic implanted L1210 lymphoid leukemia in mice by change in […] at 500 mg/kg (treatment of 1qd schedule) dosage
# L1210 [19] = test: Antitumor activity against ip implanted L1210 leukemia in mice expressed as active dose range (1 qd treatment schedule) required to produce increase in life span by >25% was determined; Range is 300-500; type: functional, Mus musculus
# How it was run: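 DBA/2J mice, groups of 6 (23-28 g), were inoculated ip with 1 × 10^6 L1210 cells on day 0. Dosing was ip from 24 h, in 0.9% NaCl with 0.5% Tween-80 (sonicated solution or suspension). Mice were observed daily until death or day 45. Median survival T/C followed NCI protocols, and ILS = (T/C − 1) × 100. Active range means doses giving ILS ≥25%; optimal dose means greatest ILS.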
# P388 [20] = test: Antitumor activity was determined against the ip implanted P388 leukemia in mice by percent median survival rate (treated/control) at 60 mg/kg (1-5qd treatment schedule) dosage; 23.0/11.0; type: functional, Mus musculus; conditions: route intraperitoneal
# P388 [21] = test: Antitumor activity was determined against the ip implanted P388 leukemia in mice by range in survival days at 67 mg/kg (treatment of 1,5,9qd schedule) dosage; Range is 21-31; type: functional, Mus musculus; conditions: route intraperitoneal
structure (smiles),measurement,setting,value
CCCCCCCCCCCCCCCC(=O)OC[C@H](COP(=O)(O)OP(=O)(O)OC[C@H]1O[C@@H](n2ccc(N)nc2=O)[C@@H](O)[C@@H]1O)OC(=O)CCCCCCCCCCCCCCC,Active dose range,P388 [1],100 mg/kg/day
same,ILS,L1210 [2],150
same,Weight change,L1210 [3],-0.88 g mouse-1
same,median survival time,L1210 [4],20 days
same,Optimal dose,L1210 [5],133 mg
same,Range,L1210 [6],19
same,Range,P388 [7],35
Nc1ccn([C@@H]2O[C@H](CO)[C@@H](O)[C@@H]2O)c(=O)n1 [CYTARABINE],IC50,[8],> 100 µM
same,Range,L1210 [9],15
same,Range,L1210 [10],15
same,Active dose range,L1210 [11],50 mg/kg/day
same,Active dose range,L1210 [12],100 mg/kg/day
same,Range,P388 [13],22
same,IC50,AMML,2.3 µM
CCCCCCCCCCCCCCCCOCC(COP(=O)(O)OP(=O)(O)OC[C@H]1O[C@@H](n2ccc(N)nc2=O)[C@@H](O)[C@@H]1O)OC(=O)CCCCCCCCCCCCCCC (mixture of isomers),Active dose range,P388 [14],67 mg/kg/day
same,ILS,L1210 [15],200
same,ILS,L1210 [16],214
same,median survival time,L1210 [17],21 days
same,Weight change,L1210 [18],-2.03 g mouse-1
same,Weight change,L1210 (mouse),-2.07 g mouse-1
CCCCCCCCCCCCCCCCCCOCC(COP(=O)(O)OP(=O)(O)OC[C@H]1O[C@@H](n2ccc(N)nc2=O)[C@@H](O)[C@@H]1O)OC(=O)CCCCCCCCCCCCCCC (mixture of isomers),Active dose range,L1210 [19],300 mg/kg/day
same,T/C,P388 [20],23%
same,Range,P388 [21],21
